ERAP1 inh: ERAP1 (human) enzyme inhibition; Q9NZ08; recombinant ERAP1, Leu-AMC fluorescence, 60 min; inhibition, % at 10.7 µM; 0.15% of 340,000 active;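 active = mean replicate inhibition of at least 30%, or all replicates individually reaching that 30% level; inactive = mean below 30% and not every replicate reaching it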
SIRT5 block: sirtuin-5 (human) deacylase inhibition; Q9NXA8; Purified SirT5, succinyl-peptide AMC, trypsin-coupled fluorescence; inhibition, % at 15 µM; 1.1% of 330,000 active; AID 652115; in the data active = inhibition above about 15%
Target sequence (Q9NXA8 whole entry, looked up): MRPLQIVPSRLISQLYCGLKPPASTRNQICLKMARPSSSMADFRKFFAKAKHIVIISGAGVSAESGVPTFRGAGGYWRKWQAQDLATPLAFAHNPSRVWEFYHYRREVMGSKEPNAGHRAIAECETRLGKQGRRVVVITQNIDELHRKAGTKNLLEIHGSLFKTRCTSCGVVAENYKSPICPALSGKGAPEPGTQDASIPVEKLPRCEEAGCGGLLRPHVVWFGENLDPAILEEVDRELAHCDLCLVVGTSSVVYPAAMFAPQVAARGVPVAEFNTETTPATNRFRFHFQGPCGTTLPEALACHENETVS
CFTR F508del cor: correctors of CFTR F508del function in bronchial epithelial cells. activity (quench increase), % at 7.58 µM. 0.36% of 350,000 active. CFBE cells, YFP halide quenching; stimulated with forskolin plus potentiator P3; % fluorescence drop versus neutral controls. AID 720511;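 active = mean added fluorescence quench of at least 8% versus neutral control, with both replicates also reaching 8%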;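 also: cells transiently co-express mutant CFTR-F508del with the halide-sensitive YFP; corrector assay measuring rescue of mutant channel to the surface after 24 h compound exposure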
S100A4 MyoIIA: blocks human S100A4 binding to myosin IIA peptide. S100A4/TAMRA-MyoIIA peptide fluorescence polarization. inhibition, % at 10.7 µM. 0.14% of 360,000 active. AID 652163;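 active = mean inhibition of at least 70% across replicates, with every replicate also reaching that level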
Target sequence (P26447 whole entry, looked up): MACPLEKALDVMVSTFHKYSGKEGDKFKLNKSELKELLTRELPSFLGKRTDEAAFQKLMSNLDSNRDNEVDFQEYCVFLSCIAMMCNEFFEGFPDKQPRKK
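assay system = human S100A4 monomer with TAMRA-labelled myosin IIA peptide | also added = labelled myosin peptide probe, 5 nM | incubation = 5 min between mix addition and reading | control set = DMSO and TFP controls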
rRNA inh HTS: inhibits bacterial ribosomal RNA function over humanized ribosomes. GFP signal change (wild-type ribosome), % (test concentration not listed). AID 720706. E. coli WT GFP vs humanized-ribosome RFP mutants, fluorescence, 24 h; stronger effect = lower value; DMSO median 0, no signal -100. 1.6% of 350,000 active;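 active = significant combined selectivity score with lowered wild-type GFP, culture density cut under 30%, mutant RFP and density less affected; inactive = any of these conditions unmet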
Hits are given with their value. Hits are enriched below; roughly 3.1% of the tested compounds scored in any of these assays.

How did C[C@@H]1CN([C@H](C)CO)C(=O)Cc2cc(NS(=O)(=O)c3cn(C)cn3)ccc2O[C@H]1CN(C)S(=O)(=O)c1cccs1 do in these assays?
ERAP1 inh: inactive; SIRT5 block: inactive; CFTR F508del cor: inactive; S100A4 MyoIIA: inactive; rRNA inh HTS: inactive

Results for C=CCOC(=O)[C@H]1[C@@H]2C(=O)O[C@@H](c3ccccc3)[C@@H](c3ccccc3)N2[C@@H](c2ccc(OCCOC(=O)[C@@H]3C[C@@H]4C(=O)N[C@@H](CC(C)C)C(=O)N4[C@@H]3c3ccc(O)cc3)cc2)[C@]12C(=O)Nc1ccc(I)cc12 ?
ERAP1 inh: inactive; SIRT5 block: inactive; CFTR F508del cor: inactive; S100A4 MyoIIA: inactive

Results for CCOc1ccc2nc(SCC(=O)Nc3cccc(S(=O)(=O)NC4=NCCCCC4)c3)[nH]c2c1 ?
ERAP1 inh: inactive; SIRT5 block: inactive; CFTR F508del cor: inactive; S100A4 MyoIIA: inactive; rRNA inh HTS: -27

How did Cc1ccccc1-c1ccnc2[nH]n(-c3ccccc3)c(=O)c12 do in these assays?
ERAP1 inh: inactive; SIRT5 block: 24.4; CFTR F508del cor: inactive; S100A4 MyoIIA: inactive; rRNA inh HTS: inactive

Results for O=C1COc2cc(ccc2[N+](=O)[O-])Oc2ccc(cc2Cl)C(=O)CCCCO1 ?
ERAP1 inh: inactive; SIRT5 block: 17.6; CFTR F508del cor: inactive; S100A4 MyoIIA: inactive; rRNA inh HTS: inactive

How did COC(=O)c1cn(NC(=O)c2cc([N+](=O)[O-])ccc2F)c(=O)c2ccccc12 do in these assays?
ERAP1 inh: inactive; SIRT5 block: inactive; CFTR F508del cor: 8.7; S100A4 MyoIIA: inactive; rRNA inh HTS: inactive

What do the screens show for `C[C@@H]1CN([C@@H](C)CO)C(=O)c2cc(C#CC3CCCC3)cnc2O[C@@H]1CN(C)C(=O)Nc1ccccc1`?
ERAP1 inh: inactive; SIRT5 block: inactive; CFTR F508del cor: inactive; S100A4 MyoIIA: inactive; rRNA inh HTS: inactive

How did O=C(N/N=C/c1ccc(Cl)cc1Cl)c1ccc2nc[nH]c2c1 do in these assays?
ERAP1 inh: inactive; SIRT5 block: inactive; CFTR F508del cor: inactive; S100A4 MyoIIA: inactive; rRNA inh HTS: -18

Results for COc1ccc(S(=O)(=O)N[C@H]2CC[C@H](CC(=O)N3CCN(c4ccccc4)CC3)O[C@H]2CO)cc1 ?
ERAP1 inh: inactive; SIRT5 block: inactive; CFTR F508del cor: inactive; S100A4 MyoIIA: inactive; rRNA inh HTS: inactive

Results for O=C(NCCCN1CCOCC1)[C@H]1[C@H](CO)[C@H]2Cn3c(cccc3=O)[C@@H]1N2C(=O)C1CCCC1 ?
ERAP1 inh: inactive; SIRT5 block: inactive; CFTR F508del cor: inactive; S100A4 MyoIIA: inactive; rRNA inh HTS: inactive

How did CCc1cccc(NC(=S)Nc2cccc3ccccc23)c1 do in these assays?
ERAP1 inh: inactive; SIRT5 block: inactive; CFTR F508del cor: inactive; S100A4 MyoIIA: inactive; rRNA inh HTS: -25

What do the screens show for `CC(=O)Nc1ccc(Nc2cc(C)c3ccccc3n2)cc1`?
ERAP1 inh: inactive; SIRT5 block: inactive; CFTR F508del cor: inactive; S100A4 MyoIIA: inactive; rRNA inh HTS: inactive

What do the screens show for `CC(=O)N(C)C[C@@H]1Oc2ccc(N(C)C)cc2CC(=O)N(C)C[C@H]1C`?
rRNA inh HTS: inactive

What do the screens show for `CC(C)CCN1C(=O)c2ccccc2C1c1nnnn1-c1ccc2c(c1)OCCO2` (stereo unspecified)?
SIRT5 block: 24.7; CFTR F508del cor: inactive; S100A4 MyoIIA: inactive; rRNA inh HTS: inactive

Results for COc1ccccc1C#Cc1ccc2c(c1)[C@H]1[C@H](CCN1C(=O)c1ccc(F)cc1)[C@H](CO)N2 ?
ERAP1 inh: inactive; SIRT5 block: inactive; CFTR F508del cor: inactive; S100A4 MyoIIA: inactive; rRNA inh HTS: inactive

What do the screens show for `COc1ccc(NC(=O)N(C)C[C@H]2Oc3c(NC(=O)Nc4cccc5ccccc45)cccc3C(=O)N([C@@H](C)CO)C[C@@H]2C)cc1`?
ERAP1 inh: inactive; SIRT5 block: inactive; CFTR F508del cor: inactive; S100A4 MyoIIA: inactive; rRNA inh HTS: inactive

Results for CCC(=O)N(C)C[C@@H]1[C@@H](c2ccc(-c3ccccc3F)cc2)[C@H](CO)N1C(C)=O ?
ERAP1 inh: inactive; SIRT5 block: 22.0; CFTR F508del cor: inactive; S100A4 MyoIIA: inactive; rRNA inh HTS: inactive

How did Cc1cc(Br)ccc1SCC(=O)OCC(=O)NCc1ccco1 do in these assays?
ERAP1 inh: inactive; SIRT5 block: inactive; CFTR F508del cor: inactive; S100A4 MyoIIA: inactive; rRNA inh HTS: -17.7

What do the screens show for `CCCC(CCC)C(=O)Nc1cccc(-c2cn3c(n2)SCC3)c1`?
ERAP1 inh: inactive; SIRT5 block: inactive; CFTR F508del cor: inactive; S100A4 MyoIIA: inactive; rRNA inh HTS: inactive

Compound activity deposited in PubChem by Broad Institute.
